Values belong to the compound of their own block, whether it stands above or below them. The source made the active and inactive calls. The calls are words filed in the database; no cut-off is given here.
Assays:
[1] = target: T1, Free fatty acid receptor 1 (Homo sapiens, UniProt O14842); assay: Agonist activity at human GPR40 expressed in CHO cells assessed as increase in intracellular Ca2+ flux by Fluo 4-AM dye based assay; assay type: functional, cell-based
[2] = target: T1, Free fatty acid receptor 1; assay: Agonist activity at human GPR40 expressed in CHO cells assessed as increase in intracellular Ca2+ flux by Fluo 4-AM dye based assay relative to 3-(4-((2',6'-dimethylbiphenyl-3-yl)methoxy)phenyl)propanoic acid; assay type: functional, cell-based
Procedure, shortened: (§1)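 CHO cells stably expressing hGPR40 or hGPR120, seeded and incubated overnight at 37 ℃, 5% CO2. Loaded 90 min with Fluo 4-AM (3 μM) and probenecid (2.5 mM) in HBSS/0.1% BSA, washed, equilibrated 10 min. Ca2+ read as change in 585/525 ratio before and after compound addition; EC50 and Emax fitted from curves, Emax relative to reference agonist 4; mean ± SD, three independent experiments.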

[3] = target: T1, Free fatty acid receptor 1; assay: Agonist activity at human GPR40 expressed in CHO cells assessed as increase in intracellular Ca2+ flux at 20 uM by Fluo 4-AM dye based assay; assay type: functional, cell-based; procedure, shortened: as §1
[4] = target: T1, Free fatty acid receptor 1; assay: Agonist activity at human GPR40 expressed in CHO cells assessed as increase in intracellular Ca2+ flux at 10 uM by Fluo 4-AM dye based assay; assay type: functional, cell-based; procedure, shortened: as §1
[5] = target: T2, Peroxisome proliferator-activated receptor gamma (Homo sapiens, UniProt P37231); assay: Agonist activity at PPARgamma (unknown origin) expressed in HEK293T cells by luciferase reporter gene assay; assay type: cell-based
T2 sequence (P37231 whole entry): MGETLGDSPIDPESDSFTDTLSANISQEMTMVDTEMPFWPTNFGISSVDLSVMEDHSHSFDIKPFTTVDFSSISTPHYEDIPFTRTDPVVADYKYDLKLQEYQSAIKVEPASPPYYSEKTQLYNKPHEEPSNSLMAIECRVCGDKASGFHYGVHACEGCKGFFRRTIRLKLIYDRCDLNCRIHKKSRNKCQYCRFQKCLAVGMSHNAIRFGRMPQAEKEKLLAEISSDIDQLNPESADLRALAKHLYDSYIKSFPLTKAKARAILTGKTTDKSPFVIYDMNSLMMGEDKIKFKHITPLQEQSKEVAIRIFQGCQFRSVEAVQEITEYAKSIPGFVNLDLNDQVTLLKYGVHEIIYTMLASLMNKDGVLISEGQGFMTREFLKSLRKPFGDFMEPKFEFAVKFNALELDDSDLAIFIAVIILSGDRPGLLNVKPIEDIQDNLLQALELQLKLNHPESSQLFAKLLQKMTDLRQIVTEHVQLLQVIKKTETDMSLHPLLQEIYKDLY

[6] = target: T3, Free fatty acid receptor 4 (Homo sapiens, UniProt Q5NUL3); assay: Agonist activity at human GPR120 expressed in CHO cells assessed as increase in intracellular Ca2+ flux by Fluo 4-AM dye based assay; assay type: functional, cell-based; procedure, shortened: as §1
T3 sequence (Q5NUL3 whole entry): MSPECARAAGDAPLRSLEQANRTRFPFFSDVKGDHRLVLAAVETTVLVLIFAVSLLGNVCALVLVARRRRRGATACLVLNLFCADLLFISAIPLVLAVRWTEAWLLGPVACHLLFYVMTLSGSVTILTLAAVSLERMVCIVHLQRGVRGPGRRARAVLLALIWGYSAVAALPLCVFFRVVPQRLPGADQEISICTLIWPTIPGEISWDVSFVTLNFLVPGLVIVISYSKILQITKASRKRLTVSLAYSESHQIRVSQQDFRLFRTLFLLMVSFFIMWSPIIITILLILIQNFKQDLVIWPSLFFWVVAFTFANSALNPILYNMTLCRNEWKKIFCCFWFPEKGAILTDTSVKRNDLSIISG

[7] = target: Free fatty acid receptor 1 (Mus musculus) (UniProt Q76JU9); assay: Agonist activity at GPR40 in mouse MIN6 cells assessed as increase in 25 mM glucose-stimulated insulin secretion at 10 uM after 1 hr by ELISA; assay type: cell-based
Procedure, shortened: (§2)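 MIN6 cells pre-incubated 2 h at 37 ℃ in KRBH buffer with 0.1% BSA, then stimulated 1 h at 37 ℃ with 2 mM or 25 mM glucose, alone or with test agents. Insulin secreted into supernatant quantified by ELISA; mean ± SD of four independent experiments, compared with DMSO.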

[8] = target: T1, Free fatty acid receptor 1; assay: Agonist activity at human GPR40 expressed in HEK293T cells transfected with 0.05 ug of GPR40 expression plasmid assessed as increase in intracellular Ca2+ flux by Fluo 4-AM dye based assay; assay type: functional, cell-based; conditions: HEK-293T
Procedure, shortened: (§3)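 Plasmid titration: HEK293T cells transiently transfected with 5 μg or 0.05 μg hGPR40 expression plasmid, plated on poly-D-lysine and held 24 h. Loaded with Fluo 4-AM (3 μM) and probenecid (2.5 mM) in HBSS/0.1% BSA for 90 min, washed, equilibrated 10 min. Ca2+ response measured as change in 585/525 ratio after compound addition; mean ± SD of three experiments.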

[9] = Inhibition of hepatobiliary transporter in Sprague-Dawley rat sandwich-cultured rat hepatocytes assessed as decrease in d8-TCA by measuring biliary excretion index at 1 to 25 uM incubated for 15 mins followed by d8-TCA addition measured after 15 mins by LC-MS/MS analysis; assay type: ADME; conditions: 0.25 h
Procedure, shortened: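 Sandwich-cultured hepatocytes from male SD rats exposed to compound 15 min in standard HBSS. Cells rinsed and pre-incubated 15 min at 37 ℃ in standard or Ca2+-free HBSS, then incubated 15 min with compound plus 1 µM d8-TCA. Washed with ice-cold PBS; cellular d8-TCA measured by LC-MS/MS. BEI = (A_HBSS – A_Ca-free)/A_HBSS × 100%.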

Mus musculus = assay: Antidiabetic activity in ICR mouse assessed as decrease in blood glucose AUC at 10 mg/kg, po administered 30 mins prior to glucose challenge measured 120 mins post dose by OGTT; assay type: functional, organism-based
Procedure, shortened: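 Six-week-old male ICR mice fasted 16 h, n = 10 per group, dosed orally in 0.5% methylcellulose/20% PEG400 (10 or 20 mg/kg). Oral glucose load 2.5 g/kg by gavage 30 min later. Tail-vein glucose read at -30, 0, 30, 60, 90 and 120 min; AUC0-120 min computed and compared with vehicle.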

[10] = target: T1, Free fatty acid receptor 1; assay: Agonist activity at human GPR40 expressed in HEK293T cells transfected with 5 ug of GPR40 expression plasmid assessed as increase in intracellular Ca2+ flux by Fluo 4-AM dye based assay; assay type: functional, cell-based; conditions: HEK-293T; procedure, shortened: as §3
[11] = target: Free fatty acid receptor 1 (Mus musculus) (UniProt Q76JU9); assay: Agonist activity at GPR40 in mouse MIN6 cells assessed as increase in 25 mM glucose-stimulated insulin secretion at 300 nM after 1 hr by ELISA; assay type: cell-based; procedure, shortened: as §2

Chain of Free fatty acid receptor 1 (Mus musculus) (Q76JU9 whole entry): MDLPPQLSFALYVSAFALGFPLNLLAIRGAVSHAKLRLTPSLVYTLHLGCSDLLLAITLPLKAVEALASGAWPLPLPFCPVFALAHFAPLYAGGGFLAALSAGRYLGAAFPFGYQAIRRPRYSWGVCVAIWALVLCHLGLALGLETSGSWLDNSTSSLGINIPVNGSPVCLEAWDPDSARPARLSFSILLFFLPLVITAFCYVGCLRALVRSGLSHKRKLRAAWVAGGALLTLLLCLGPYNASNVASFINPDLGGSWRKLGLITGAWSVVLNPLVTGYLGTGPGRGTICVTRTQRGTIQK
T1 sequence (O14842 whole entry): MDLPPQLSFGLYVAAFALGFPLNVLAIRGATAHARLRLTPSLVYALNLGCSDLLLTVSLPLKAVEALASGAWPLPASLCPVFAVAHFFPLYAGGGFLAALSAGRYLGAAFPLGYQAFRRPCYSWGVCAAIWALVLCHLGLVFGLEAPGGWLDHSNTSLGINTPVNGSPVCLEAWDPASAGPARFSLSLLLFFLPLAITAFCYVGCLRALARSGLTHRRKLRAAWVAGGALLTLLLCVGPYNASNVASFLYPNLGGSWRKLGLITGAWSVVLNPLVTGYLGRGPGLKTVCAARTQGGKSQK

EC50 [1]: 2.42 µM
Emax [2]: 136%
Structure (SMILES): Cc1cccc(C)c1-c1cccc(OCc2ccc(CCC(=O)O)s2)c1

EC50 [1]: 0.008 µM
Emax [2]: 100%
Structure (SMILES): Cc1cccc(C)c1-c1cccc(COc2ccc(CCC(=O)O)cc2)c1

EC50 [1]: 0.21 µM
Structure (SMILES): COC(CC(=O)O)c1ccc(OCc2cccc(-c3c(C)cccc3C)c2)s1 (racemic)

EC50 [1]: 2.01 µM
Structure (SMILES): O=C(O)CCc1ccc(OCc2cccc(-c3ccncc3Cl)c2)s1

Activity [3]: inactive
Structure (SMILES): Cc1cccc(C)c1-c1ccc(COc2ccc(CCC(=O)O)s2)cc1

EC50 [1]: 2.71 µM
Structure (SMILES): O=C(O)CCc1ccc(OCc2cccc(-c3ccccc3C(F)(F)F)c2)s1

Activity [4]: inactive
Structure (SMILES): CC#CC(CC(=O)O)c1ccc(OCc2cccc(-c3c(C)cc(OC4CCN(C)CC4)cc3C)c2)s1 (racemic)

Activity [4]: inactive
Structure (SMILES): Cc1cccc(C)c1-c1cccc(COc2ccc(C(C)CC(=O)O)s2)c1 (racemic)

EC50 [1]: 0.082 µM
Structure (SMILES): Cc1cccc(C)c1-c1cccc(COc2ccc(CC3SC(=O)NC3=O)s2)c1 (centres undefined)

Activity [4]: inactive
Structure (SMILES): O=C(O)CCc1ccc(OCc2cccc(-c3cc(Cl)nc(Cl)c3)c2)s1

Activity [4]: inactive
Structure (SMILES): N#Cc1ccccc1-c1cccc(COc2ccc(CCC(=O)O)s2)c1

EC50 [1]: 40.1 µM
Structure (SMILES): CCO[C@@H](CC(=O)O)c1ccc(OCc2cccc(-c3c(C)cccc3C)c2)s1

EC50 [1]: 0.45 µM
Structure (SMILES): CC#CC(CC(=O)O)c1ccc(OCc2cccc(-c3c(C)cc(OCC4(C)COC4)cc3C)c2)s1 (racemic)

EC50 [5]: > 10 µM
EC50 [1]: 0.05 µM
EC50 [6]: > 10 µM
Activity [7]: inactive
Emax [2]: 147%
Structure (SMILES): CCO[C@H](CC(=O)O)c1ccc(OCc2cccc(-c3c(C)cccc3C)c2)s1

Activity [3]: inactive
Structure (SMILES): CC#CC(CC(=O)O)c1ccc(OCc2ccc(CN3CCC4(C=Cc5ccccc54)CC3)cc2)s1 (centres undefined)

Activity [3]: inactive
Structure (SMILES): Cc1cccc(C)c1-c1cccc(COc2cc3sc(C(=O)O)cc3s2)c1

EC50 [1]: 0.24 µM
Structure (SMILES): CC#CC(CC(=O)O)c1ccc(OCc2cccc(-c3c(C)cc(OCCCS(C)(=O)=O)cc3C)c2)s1 (racemic)

EC50 [1]: 14.7 µM
Emax [2]: 79.9%
Structure (SMILES): Cc1cccc(C)c1-c1cccc(OCc2cn(CCC(=O)O)nn2)c1

EC50 [1]: 0.21 µM
Structure (SMILES): CC#CC(CC(=O)O)c1ccc(OCc2cccc(-c3c(C)cccc3C)c2)s1 (racemic)

Activity [4]: inactive
Structure (SMILES): NC(=O)c1ccccc1-c1cccc(COc2ccc(CCC(=O)O)s2)c1

Activity [4]: inactive
Structure (SMILES): COc1ccccc1-c1cccc(COc2ccc(CCC(=O)O)s2)c1

Activity [8]: inactive
Activity [9]: Not Active
Activity [7]: Active
Activity [10]: Active
Activity [11]: Active
Structure (SMILES): Cc1cc(OCCCS(C)(=O)=O)cc(C)c1-c1cccc(COc2ccc3c(c2)OC[C@H]3CC(=O)O)c1
Activity (Mus musculus): Active

Activity [4]: inactive
Structure (SMILES): CCCC(CC(=O)O)c1ccc(OCc2cccc(-c3c(C)cccc3C)c2)s1 (racemic)

EC50 [1]: 0.41 µM
Structure (SMILES): CC#C[C@H](CC(=O)O)c1ccc(OCc2cccc(-c3c(C)cc(OCCCS(C)(=O)=O)cc3C)c2)s1

EC50 [1]: 2.32 µM
Emax [2]: 135%
Structure (SMILES): Cc1cccc(C)c1-c1cccc(COc2csc(CCC(=O)O)c2)c1

EC50 [5]: > 10 µM
EC50 [1]: 0.032 µM
EC50 [6]: > 10 µM
Activity [7]: inactive
Emax [2]: 140%
Structure (SMILES): Cc1cccc(C)c1-c1cccc(COc2ccc(CCC(=O)O)s2)c1

EC50 [1]: 0.64 µM
Structure (SMILES): N#CCc1ccccc1C#Cc1ccc(CCC(=O)O)s1

EC50 [1]: 0.58 µM
Structure (SMILES): COc1ccc(F)c(-c2cccc(COc3ccc(CCC(=O)O)s3)c2)c1

EC50 [1]: 32.2 µM
Emax [2]: 95.6%
Structure (SMILES): Cc1cccc(C)c1-c1cccc(OCn2cc(CCC(=O)O)nn2)c1

Activity [4]: inactive
Structure (SMILES): Cc1cccc(C)c1-c1cccc(COc2ccc(C(CC(=O)O)c3c[nH]nn3)s2)c1 (racemic)

EC50 [1]: 0.11 µM
Structure (SMILES): Cc1cccc(C)c1-c1cccc(COc2ccc(C(C#N)CC(=O)O)s2)c1 (racemic)

EC50 [1]: 3.92 µM
Structure (SMILES): Cc1cccc(C)c1-c1cccc(COc2ccc(C(CC(=O)O)C3CC3)s2)c1 (racemic)

Activity [4]: inactive
Structure (SMILES): Cc1cccc(C)c1-c1cccc(COc2ccc([C@H](CC(=O)O)c3ccon3)s2)c1

Activity [8]: Active
Activity [10]: Active
Structure (SMILES): CC/C=C\C/C=C\C/C=C\C/C=C\C/C=C\C/C=C\CCC(=O)O

Activity [4]: inactive
Structure (SMILES): CCC(CC(=O)O)c1ccc(OCc2cccc(-c3c(C)cccc3C)c2)s1 (racemic)

EC50 [1]: 14.8 µM
Emax [2]: 97.9%
Structure (SMILES): Cc1cccc(C)c1-c1cccc(COc2cn(CCC(=O)O)nn2)c1

EC50 [1]: 0.057 µM
Structure (SMILES): CCOC(CC(=O)O)c1ccc(OCc2cccc(-c3c(C)cccc3C)c2)s1 (racemic)

Activity [4]: inactive
Structure (SMILES): O=C(O)CCc1ccc(OCc2cccc(-c3ccc(C(F)(F)F)cc3)c2)s1

Activity [3]: inactive
Structure (SMILES): Cc1cccc(C)c1-c1cccc(COc2cc3sc(CCC(=O)O)cc3s2)c1

Reference: ChEMBL document CHEMBL4007473, “Discovery of Potent and Orally Bioavailable GPR40 Full Agonists Bearing Thiophen-2-ylpropanoic Acid Scaffold” (J Med Chem, 2017)
